Source: PubChem (Broad Institute)
Hits are enriched below; roughly 1.1% of the tested compounds scored in any of these assays.
GSK3B inh: inhibitors of human GSK3beta kinase; P49841; GST-GSK3beta kinase, ADP-Glo luminescence, 60 min; hits give low values; activity score (negative = inhibition), % at 10 µM; hit rate 0.038% among 300,000;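 active means more than half of replicate wells score below -50%, meaning over 50% inhibition versus plate controls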;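 further: 0% = median DMSO wells and -100% = median GW8510 positive control wells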
Target sequence (P49841 whole entry, looked up): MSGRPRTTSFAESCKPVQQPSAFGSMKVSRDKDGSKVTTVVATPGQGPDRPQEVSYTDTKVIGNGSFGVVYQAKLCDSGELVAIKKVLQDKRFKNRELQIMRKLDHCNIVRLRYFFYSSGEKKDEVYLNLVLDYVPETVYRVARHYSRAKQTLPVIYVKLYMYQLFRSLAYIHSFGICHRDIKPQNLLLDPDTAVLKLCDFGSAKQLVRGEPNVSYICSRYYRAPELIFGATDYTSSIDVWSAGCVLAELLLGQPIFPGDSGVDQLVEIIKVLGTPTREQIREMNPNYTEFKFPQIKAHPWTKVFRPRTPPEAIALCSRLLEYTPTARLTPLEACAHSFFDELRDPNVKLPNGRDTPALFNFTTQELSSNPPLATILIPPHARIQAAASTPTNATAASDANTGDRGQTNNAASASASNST
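test system = GST-tagged human GSK3beta kinase, cell-free | reagent = 25 µM ATP with peptide substrate | dosing = one dose of 10 µM per compound | schedule = 60 min reaction, RT | detection = luminescent ADP-Glo measurement of ADP formed | control set = DMSO neutral wells and GW8510 at 20 µM as positive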
SR-BI DiI-HDL act: SR-BI HDL lipid transfer activation; CHO ldlA[mSR-BI] cells, DiI-HDL uptake fluorescence, 3 h; 100 = double the neutral-control signal; activation, % at 12.5 µM; hit rate 0.096% among 320,000; AID 504775;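 active means mean replicate activation of at least 60% and every replicate at or above 60%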;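 further: 0% = median plate neutral-control signal and 100% = twice that signal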
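Material: SR-BI-overexpressing, LDLR-lacking CHO cells | Dosing: Single compound concentration, delivered by pin transfer | Probe or stimulus: Labelled HDL, 10 µg/mL | Signal: Bottom-read cell fluorescence after medium removal, ex 550/em 595 nm | Schedule: 3 h, 37 °C | Evaluation: HDL uptake via cellular fluorescence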
GSK3 alpha inh: blocks human GSK-3 alpha kinase; ADP-Glo luminescence, 60 min; inhibition, % at 10 µM; P49840; hit rate 0.1% among 320,000; AID 2650;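 active means more than half of replicates show inhibition above 20%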;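 further: GST-tagged GSK-3 alpha with peptide substrate and 25 µM ATP; 0% = DMSO neutral wells and 100% = GW8510 positive control wells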
CDK5 inh: CDK5/p35 (human) kinase inhibition; Q00535+Q15078; Recombinant CDK5/p35, ADP-Glo luminescence, 60 min; inhibition, % at 10 µM; hit rate 0.01% among 330,000; AID 488839;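 active means highest replicate inhibition of at least 50% and at least 75% of replicates reaching 50%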;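 further: plate controls were DMSO neutral control for no effect and GW8510 at 10 µM for full effect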
SR-BI HDL uptake: blocks mouse SR-BI lipid uptake from DiI-HDL | Q61009 | ldlA[mSR-BI] CHO cells, DiI-HDL uptake fluorescence, 3 h | inhibition, % at 12.5 µM | hit rate 0.96% among 320,000 | AID 488896;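 active means mean replicate inhibition of at least 70% and a set share of replicates each scoring 70 or more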;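 further: 0% = median of neutral control wells and 100% = median of positive control wells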
* hit, by the source's call; i = inactive; ? = inconclusive; · = not tested or not shown.

SMILES | GSK3B inh | SR-BI DiI-HDL act | GSK3 alpha inh | CDK5 inh | SR-BI HDL uptake
Clc1ccc(Nc2nc(-c3cccnc3)cs2)cc1 | 2 | -39 | · | 1 | 39
COc1ccccc1NS(=O)(=O)c1cccc(NC(=O)c2[nH]c(C)c(C(C)=O)c2C)c1 | 1 | · | -3 | 0 | ·
CC(C)N(C)Cc1cn(C)nc1-c1ccc(Oc2ccccc2)cc1 | 0 | 11 | 2 | -1 | -11
O=C(CCNC(=O)C1CCN(S(=O)(=O)c2ccccc2)CC1)NCCc1cccc(F)c1 | 1 | -16 | -1 | -1 | 16
Nc1nonc1C(=O)N/N=C/c1cc(Br)ccc1O | 1 | -138 | 1 | 0 | 138*
COc1ccc(-c2cc(C(=O)N/N=C/c3ccc(OC)c(COCC(F)(F)C(F)F)c3)c3ccccc3n2)c(OC)c1 | 1 | -80 | -1 | 1 | 80*
COc1ccc2occ(C(=O)c3cccs3)c2c1 | -41 | -28 | 59* | -1 | 28
CCN(CC)CC(=O)Nc1ccc2c(c1)Nc1ccccc1CC2 | -1 | -82 | 17 | 0 | 82*
CCc1ccc(OCC(=O)N/N=C/c2cc([N+](=O)[O-])ccc2N2CCCCCC2)cc1 | 4 | -69 | 0 | 1 | 69
CC(CCc1ccccc1)NC(=O)COC(=O)c1cccc2ccccc12 (configuration not stated) | 2 | 22 | 0 | 0 | -22
COc1ccc(-c2nn(-c3ccccc3)cc2/C=N/NC(=O)c2ccc(Br)o2)cc1 | 4 | -82 | -2 | 2 | 82*
CC(CCc1ccccc1)NC(=O)C1CCCN(C(=O)c2cc3sccc3n2C)C1 (configuration not stated) | 0 | -80 | 0 | 2 | 80*
CCCCCC(=O)Nc1nc(C)c(-c2csc(Nc3cc(Cl)ccc3C)n2)s1 | 3 | -79 | 5 | 0 | 79*
COc1ccc(-c2c(-c3ccc(OC)nc3)c3ccccc3n2C)cc1 | · | -77 | -5 | -2 | 77*
COc1ccc(C(=O)N=c2sc3c(C)ccc(OC)c3n2C)cc1OC | 6 | · | -1 | 3 | ·
O=C(C1CC(=O)N(c2ccc3c(c2)OCCO3)C1)N1CCN(S(=O)(=O)c2cccc(F)c2)CC1 (configuration not stated) | · | 14 | · | 0 | -14
CC1(C)CC(=O)C(C(=O)c2ccccc2)C(=O)C1 | -8 | 8 | -3 | 0 | -8
COc1cccc(-c2cc(C(F)(F)F)n3nc(C(=O)N4CCCCC4c4cccnc4)cc3n2)c1 (configuration not stated) | -2 | -77 | -1 | -5 | 77*
Nc1nonc1-n1nnc(C(=O)N/N=C/c2ccc(Cl)cc2Cl)c1CN1CCOCC1 | 3 | 5 | -1 | 1 | -5
Cc1cc(C)cc(NC(=O)c2cc3c(=O)n4ccccc4nc3s2)c1 | 5 | -78 | -3 | 0 | 78*
O=C(N/N=C/c1c[nH]c2ccccc12)c1cc(-c2ccc(-c3ccccc3)cc2)n[nH]1 | -2 | -94 | · | -1 | 94*
Cc1nn(C)cc1S(=O)(=O)NCc1ccc2c(c1)OCO2 | 0 | 1 | -2 | 0 | -1
CS(=O)(=O)c1ccc(C(=O)CN2C(=O)NC3(CCCc4ccccc43)C2=O)cc1 (configuration not stated) | · | 0 | 1 | 0 | 0
CC(C)(C)NC(=O)C(=O)NNC(=O)C12CC3CC(CC(C3)C1)C2 | -2 | 111* | · | -1 | -111
COc1ccc(C(=O)Nc2nc3ccc(S(C)(=O)=O)cc3s2)cc1OC | 1 | -78 | -3 | -2 | 78*
SMILES | GSK3B inh | SR-BI DiI-HDL act | GSK3 alpha inh | CDK5 inh | SR-BI HDL uptake
CSC(=Nc1ccccc1)N=C(SCc1ccccc1)N(C)C | · | -86 | · | -1 | 86*
CN(CC(=O)NCCCN1CCOCC1)S(=O)(=O)c1ccc(Br)cc1 | -1 | -78 | 0 | 1 | 78*
COc1ccc(/C=N/Nc2nc(Nc3ccccc3)nc(N3CCCC3)n2)cc1[N+](=O)[O-] | 0 | -70 | -5 | -2 | ?
O=C(CN(Cc1ccccc1Cl)S(=O)(=O)c1ccc(Cl)cc1)N/N=C/c1ccc(C(=O)O)cc1 | 4 | · | · | 3 | -18
O=C(Nc1cccc(C(F)(F)F)c1)c1ccc2nc(-c3ccco3)c(-c3ccco3)nc2c1 | -4 | -82 | 0 | 4 | 82*
C=CCN(C(=O)c1csnn1)C(C(=O)NCc1ccc(F)cc1)c1ccccc1F (configuration not stated) | 1 | -10 | -4 | -2 | 10
CCOc1ccc(CCNC(=O)c2[nH]c(C)c(C(C)=O)c2CC)cc1OCC | 2 | -10 | 0 | 0 | 10
COc1ccc2occ(C(=O)c3coc4ccc(O)c(CN(C)C)c34)c2c1 | -68* | -39 | 85* | -1 | 39
COc1ccc(-c2csc(NC(=O)c3ccccc3NS(=O)(=O)c3ccc(C)cc3)n2)cc1 | 0 | -93 | -2 | -1 | 93*
CCOC(=O)Nc1ccc2c(c1)C(=NO)c1ccccc1-2 | · | -54 | · | 3 | 54
N#CCCN(C(=O)COC(=O)C1CCN(S(=O)(=O)c2ccc3c(c2)OCCO3)CC1)c1ccccc1 | · | -1 | 3 | -1 | 1
CCCC(C)C(=O)Nc1nc(C)c(-c2csc(Nc3cc(Cl)ccc3C)n2)s1 (configuration not stated) | -1 | -82 | 5 | -1 | 82*
CCC(CO)Oc1cc(NC(=O)c2cccc([N+](=O)[O-])c2)c2ncn(C(C)C)c2c1 (configuration not stated) | · | -75 | 2 | -1 | 75*
CC(C)(C)OC(=O)N(Cc1ccccc1)Cc1cccc(OCc2cccc(NC(=O)c3ccccc3)c2)c1 | · | -73 | · | 1 | 73*
O=C(NC1CCCC1)C(c1ccccc1F)N(C(=O)c1csnn1)c1ccccc1 (configuration not stated) | -1 | · | · | 1 | ·
O=C(N/N=C/c1cc(Cl)ccc1O)c1ccc(Br)cc1 | · | -135 | 0 | 1 | 135*
Cc1cc(C(=O)N/N=C/c2cc(Br)ccc2OC(=O)c2ccccc2Cl)n[nH]1 | 3 | -87 | -8 | -3 | 87*
COc1ccc(NC(=O)c2cn(-c3ccccc3)nc2-c2ccncc2)cc1 | 3 | -49 | -2 | -1 | 49
C=CC(=O)Nc1ccc(Nc2nc(NC3CCC(N(C)C)CC3)nc3c2ncn3C(C)C)cc1 (configuration not stated) | · | 7 | 15 | 95* | -7
COc1ccccc1Nc1cc(C(=O)N2CCc3ccccc3C2)c2ccccc2n1 | -24 | · | -1 | · | ·
COC(=O)c1ccc(/C=C/c2c(-c3ccc(OC)cc3)oc3ccccc23)cc1 | 2 | 5 | -3 | 0 | -5
Cc1ccsc1C(=O)OCC(=O)NCc1ccc(Cl)cc1 | · | 27 | 1 | 0 | -27
CCC(=O)NC(NC(=S)Nc1cccc2cccnc12)C(Cl)(Cl)Cl (configuration not stated) | -4 | -37 | 1 | -3 | 37
COc1ccc(NC(=O)c2cn(-c3ccccc3)nc2-c2cc3ccccc3o2)cc1 | 0 | -81 | -2 | 0 | 81*
